ChEMBL document CHEMBL5724801, “EUbOPEN Chemogenomics Library - Multiplex” (2024)
Several values for one entry are separate records, joined by “and”; a condition that tells them apart may be missing. Equal values may be shown once.

Columns and labels:
U2OS = experiment: Multiplex assay against U2OS; format: toxicity, cell-based; conditions: human
Summary of the method: (§1)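 Hoechst33342, BioTracker Green Microtubule Cytoskeleton Dye, MitoTracker Red and Annexin V Alexa Fluor 680 were added to live cells at seeding, and imaging on a CQ1 microscope at 37°C and 5% CO2 followed compound addition. Gating by CellPathfinder machine learning separated cells into Hoechst high-intensity objects or normal cells, then normal cells into healthy, pyknosed or fragmented nuclei, then pyknosed cells into mitotic or apoptotic. Per cents of healthy-nucleus cells are reported for the tubulin, mitochondrial-mass and membrane-permeability phenotypes.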

HEK-293T = experiment: Multiplex assay against HEK293T; format: toxicity, cell-based; conditions: human; summary of the method: as §1
[1] = 12 h, 1 µM, compound concentration 1 uM
[2] = 12 h, 10 µM, compound concentration 10 uM
[3] = 24 h, 1 µM, compound concentration 1 uM
[4] = 24 h, 10 µM, compound concentration 10 uM
[5] = 48 h, 1 µM, compound concentration 1 uM
[6] = 48 h, 10 µM, compound concentration 10 uM

SMILES: CN(C)CCCn1cc(C2=C(c3c[nH]c4ccccc34)C(=O)NC2=O)c2ccccc21 [GF-109203]
- Population Apoptotic (%) (U2OS; [1]): 29.27% and 38.1%
- Population Healthy Nuclei (%) (U2OS; [1]): 87.6% and 71.08%
- Population Hoechst High Intensity Objects (%) (U2OS; [1]): 0%
- Population Membrane Permeable-Phenotype (%) (U2OS; [1]): 1.47% and 5.52%
- Population Mitotic Cells (%) (U2OS; [1]): 70.73% and 61.9%
- Population Normal (%) (U2OS; [1]): 100%
- Population Pyknosed Nuclei (%) (U2OS; [1]): 10.59% and 10.29%
- Population Tubulin-Different-Phenotype (%) (U2OS; [1]): 1.77% and 1.38%
- Total Cell Count (U2OS; [1]): 387 and 204
- Population Apoptotic (%) (U2OS; [2]): 35.21% and 37.14%
- Population Fragmented Nuclei (%) (U2OS; [2]): 1.16% and 5.8%
- Population Healthy Nuclei (%) (U2OS; [2]): 78.32% and 68.84%
- Population Hoechst High Intensity Objects (%) (U2OS; [2]): 0%
- Population Membrane Permeable-Phenotype (%) (U2OS; [2]): 49.08% and 62.11%
- Population Mitotic Cells (%) (U2OS; [2]): 64.79% and 62.86%
- Population Normal (%) (U2OS; [2]): 100%
- Population Pyknosed Nuclei (%) (U2OS; [2]): 20.52% and 25.36%
- Population Tubulin-Different-Phenotype (%) (U2OS; [2]): 70.11% and 53.68%
- Total Cell Count (U2OS; [2]): 346 and 138
- Population Apoptotic (%) (U2OS; [3]): 38.98% and 53.33%
- Population Healthy Nuclei (%) (U2OS; [3]): 87.5% and 70.09%
- Population Hoechst High Intensity Objects (%) (U2OS; [3]): 0.19% and 0%
- Population Membrane Permeable-Phenotype (%) (U2OS; [3]): 1.34% and 5.49%
- Population Mitochondria Different-Phenotype (%) (U2OS; [3]): 0% and 15.85%
- Population Mitotic Cells (%) (U2OS; [3]): 61.02% and 46.67%
- Population Normal (%) (U2OS; [3]): 99.81% and 100%
- Population Pyknosed Nuclei (%) (U2OS; [3]): 11.52% and 12.82%
- Population Tubulin-Different-Phenotype (%) (U2OS; [3]): 0.89% and 2.44%
- Total Cell Count (U2OS; [3]): 513 and 234
- Population Apoptotic (%) (U2OS; [4]): 66.23% and 81.33%
- Population Fragmented Nuclei (%) (U2OS; [4]): 2.13% and 6.99%
- Population Healthy Nuclei (%) (U2OS; [4]): 51.98% and 40.56%
- Population Hoechst High Intensity Objects (%) (U2OS; [4]): 0%
- Population Membrane Permeable-Phenotype (%) (U2OS; [4]): 35.67% and 50%
- Population Mitotic Cells (%) (U2OS; [4]): 33.77% and 18.67%
- Population Normal (%) (U2OS; [4]): 100%
- Population Pyknosed Nuclei (%) (U2OS; [4]): 45.9% and 52.45%
- Population Tubulin-Different-Phenotype (%) (U2OS; [4]): 60.23% and 58.62%
- Total Cell Count (U2OS; [4]): 329 and 143
- Population Apoptotic (%) (U2OS; [5]): 41.25% and 46.51%
- Population Healthy Nuclei (%) (U2OS; [5]): 88.82% and 68.86%
- Population Hoechst High Intensity Objects (%) (U2OS; [5]): 0% and 0.34%
- Population Membrane Permeable-Phenotype (%) (U2OS; [5]): 1.36% and 5.03%
- Population Mitochondria Different-Phenotype (%) (U2OS; [5]): 0% and 16.08%
- Population Mitotic Cells (%) (U2OS; [5]): 58.75% and 53.49%
- Population Normal (%) (U2OS; [5]): 100% and 99.66%
- Population Pyknosed Nuclei (%) (U2OS; [5]): 8.77% and 14.88%
- Population Tubulin-Different-Phenotype (%) (U2OS; [5]): 0.99% and 3.02%
- Population Apoptotic (%) (U2OS; [6]): 86.32% and 90.65%
- Population Fragmented Nuclei (%) (U2OS; [6]): 6.15% and 9.46%
- Population Healthy Nuclei (%) (U2OS; [6]): 28.62% and 18.24%
- Population Hoechst High Intensity Objects (%) (U2OS; [6]): 0.31% and 0%
- Population Mitochondria Different-Phenotype (%) (U2OS; [6]): 24.73% and 55.56%
- Population Mitotic Cells (%) (U2OS; [6]): 13.68% and 9.35%
- Population Normal (%) (U2OS; [6]): 99.69% and 100%
- Population Pyknosed Nuclei (%) (U2OS; [6]): 65.23% and 72.3%
- Population Tubulin-Different-Phenotype (%) (U2OS; [6]): 63.44% and 37.04%
- Total Cell Count (U2OS; [6]): 326 and 148
- Population Apoptotic (%) (HEK-293T; [1]): 9.36% and 6.29%
- Population Fragmented Nuclei (%) (HEK-293T; [1]): 1.17% and 4.02%
- Population Hoechst High Intensity Objects (%) (HEK-293T; [1]): 0.58% and 0%
- Population Membrane Permeable-Phenotype (%) (HEK-293T; [1]): 0% and 4.17%
- Population Mitochondria Different-Phenotype (%) (HEK-293T; [1]): 26.35% and 29.17%
- Population Mitotic Cells (%) (HEK-293T; [1]): 90.64% and 93.71%
- Population Normal (%) (HEK-293T; [1]): 99.42% and 100%
- Population Pyknosed Nuclei (%) (HEK-293T; [1]): 50% and 82.18%
- Total Cell Count (HEK-293T; [1]): 344 and 174
- Population Apoptotic (%) (HEK-293T; [2]): 11.11% and 17.19%
- Population Fragmented Nuclei (%) (HEK-293T; [2]): 4.81% and 3.4%
- Population Hoechst High Intensity Objects (%) (HEK-293T; [2]): 0.32% and 0%
- Population Membrane Permeable-Phenotype (%) (HEK-293T; [2]): 0% and 7.14%
- Population Mitotic Cells (%) (HEK-293T; [2]): 88.89% and 82.81%
- Population Normal (%) (HEK-293T; [2]): 99.68% and 100%
- Population Pyknosed Nuclei (%) (HEK-293T; [2]): 57.69% and 87.07%
- Population Tubulin-Different-Phenotype (%) (HEK-293T; [2]): 52.99% and 57.14%
- Total Cell Count (HEK-293T; [2]): 313 and 147
- Population Apoptotic (%) (HEK-293T; [3]): 15.57% and 18.97%
- Population Fragmented Nuclei (%) (HEK-293T; [3]): 1.6% and 5.42%
- Population Healthy Nuclei (%) (HEK-293T; [3]): 73.95% and 24.7%
- Population Hoechst High Intensity Objects (%) (HEK-293T; [3]): 0%
- Population Membrane Permeable-Phenotype (%) (HEK-293T; [3]): 1.36% and 4.88%
- Population Mitochondria Different-Phenotype (%) (HEK-293T; [3]): 10.84% and 17.07%
- Population Mitotic Cells (%) (HEK-293T; [3]): 84.43% and 81.03%
- Population Normal (%) (HEK-293T; [3]): 100%
- Population Pyknosed Nuclei (%) (HEK-293T; [3]): 24.45% and 69.88%
- Population Tubulin-Different-Phenotype (%) (HEK-293T; [3]): 17.62% and 12.2%
- Population Apoptotic (%) (HEK-293T; [4]): 27.17% and 24.46%
